Experiments:
[1] = target: T1, Casein kinase II (Homo sapiens) (UniProt P67870+P68400+P19784); assay: Residual activity of human CK2 at 30 uM; format: protein-complex assay
[2] = target: Ribosomal protein S6 kinase alpha-5 (Homo sapiens) (UniProt O75582); assay: Residual activity of MSK1 at 10 uM in presence of 100 uM ATP relative to control
[3] = target: Dual specificity tyrosine-phosphorylation-regulated kinase 1A (Homo sapiens) (UniProt Q13627); assay: Residual activity of DYRK1a at 10 uM in presence of 100 uM ATP relative to control
Casein kinase II [4] = target: T2, Casein kinase II (Homo sapiens, UniProt P19784+P67870+P68400); assay: Inhibition of human CK2; format: protein-complex assay
[5] = target: Glycogen synthase kinase-3 (Homo sapiens) (UniProt P49840+P49841); assay: Residual activity of GSK3 at 10 uM in presence of 100 uM ATP relative to control; format: protein assay
[6] = target: Cyclin-dependent kinase 5 (Homo sapiens) (UniProt Q00535); assay: Residual activity of CDK5 at 10 uM in presence of 100 uM ATP relative to control
[7] = target: Mitogen-activated protein kinase 10 (Homo sapiens) (UniProt P53779); assay: Residual activity of JNK3 at 10 uM in presence of 100 uM ATP relative to control
[8] = target: Rho-associated protein kinase 1 (Homo sapiens) (UniProt Q13464); assay: Residual activity of ROCK1 at 10 uM in presence of 100 uM ATP relative to control
[9] = target: Tyrosine-protein kinase Lck (Homo sapiens) (UniProt P06239); assay: Residual activity of p56LCK at 10 uM in presence of 100 uM ATP relative to control
Casein kinase II [10] = target: T2, Casein kinase II; assay: Binding affinity to human CK2 in presence of ATP; format: protein-complex assay
Method in brief: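 Ki obtained from Lineweaver-Burk plots of CK2 activity measured at varied ATP and inhibitor concentrations (inhibitor 0 to 0.5 µM). Activity was read by the radiometric phosphocellulose peptide assay.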

[11] = target: T1, Casein kinase II (Homo sapiens); assay: Residual activity of CK2 at 10 uM in presence of 100 uM ATP relative to control; format: protein-complex assay

T2 sequence (P67870 whole entry): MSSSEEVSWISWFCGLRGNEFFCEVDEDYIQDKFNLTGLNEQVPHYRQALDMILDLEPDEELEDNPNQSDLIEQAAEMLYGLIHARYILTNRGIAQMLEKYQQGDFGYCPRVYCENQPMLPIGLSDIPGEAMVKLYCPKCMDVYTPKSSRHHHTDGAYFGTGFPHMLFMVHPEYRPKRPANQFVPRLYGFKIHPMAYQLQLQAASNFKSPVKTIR
T2 sequence (P68400 whole entry): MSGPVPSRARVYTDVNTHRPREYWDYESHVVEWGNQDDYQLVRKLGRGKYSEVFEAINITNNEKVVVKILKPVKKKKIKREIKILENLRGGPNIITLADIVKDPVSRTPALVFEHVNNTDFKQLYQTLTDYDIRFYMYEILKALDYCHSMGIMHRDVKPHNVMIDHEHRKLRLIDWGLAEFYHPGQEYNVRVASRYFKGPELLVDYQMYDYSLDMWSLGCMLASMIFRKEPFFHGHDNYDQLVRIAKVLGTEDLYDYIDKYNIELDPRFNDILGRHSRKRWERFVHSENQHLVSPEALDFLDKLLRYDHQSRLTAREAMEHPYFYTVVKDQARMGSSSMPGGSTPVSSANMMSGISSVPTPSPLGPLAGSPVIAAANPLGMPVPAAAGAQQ
T2 sequence (P19784 whole entry): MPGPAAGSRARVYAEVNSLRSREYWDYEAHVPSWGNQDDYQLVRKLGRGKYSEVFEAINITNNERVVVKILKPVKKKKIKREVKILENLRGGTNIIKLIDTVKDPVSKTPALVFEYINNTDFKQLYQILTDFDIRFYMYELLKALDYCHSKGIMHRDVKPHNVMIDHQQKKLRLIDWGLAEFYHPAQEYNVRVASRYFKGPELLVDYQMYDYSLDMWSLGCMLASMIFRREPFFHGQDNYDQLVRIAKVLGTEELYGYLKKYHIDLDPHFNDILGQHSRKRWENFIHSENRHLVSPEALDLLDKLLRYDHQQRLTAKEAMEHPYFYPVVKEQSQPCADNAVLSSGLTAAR
Chain of Mitogen-activated protein kinase 10 (Homo sapiens) (P53779 whole entry): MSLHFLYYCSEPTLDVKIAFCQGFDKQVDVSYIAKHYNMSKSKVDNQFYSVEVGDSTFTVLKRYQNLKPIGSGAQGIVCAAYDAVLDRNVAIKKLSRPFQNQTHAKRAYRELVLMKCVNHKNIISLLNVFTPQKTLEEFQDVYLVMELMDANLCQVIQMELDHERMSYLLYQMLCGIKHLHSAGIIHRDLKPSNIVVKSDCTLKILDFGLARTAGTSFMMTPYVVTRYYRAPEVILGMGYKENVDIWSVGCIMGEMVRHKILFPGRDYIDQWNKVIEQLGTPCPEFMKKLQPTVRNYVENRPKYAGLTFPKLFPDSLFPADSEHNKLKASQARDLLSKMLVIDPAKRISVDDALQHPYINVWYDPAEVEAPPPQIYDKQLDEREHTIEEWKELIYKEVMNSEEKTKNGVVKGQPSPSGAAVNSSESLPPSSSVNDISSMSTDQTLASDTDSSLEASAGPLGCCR
Chain of Ribosomal protein S6 kinase alpha-5 (Homo sapiens) (O75582 whole entry, looked up): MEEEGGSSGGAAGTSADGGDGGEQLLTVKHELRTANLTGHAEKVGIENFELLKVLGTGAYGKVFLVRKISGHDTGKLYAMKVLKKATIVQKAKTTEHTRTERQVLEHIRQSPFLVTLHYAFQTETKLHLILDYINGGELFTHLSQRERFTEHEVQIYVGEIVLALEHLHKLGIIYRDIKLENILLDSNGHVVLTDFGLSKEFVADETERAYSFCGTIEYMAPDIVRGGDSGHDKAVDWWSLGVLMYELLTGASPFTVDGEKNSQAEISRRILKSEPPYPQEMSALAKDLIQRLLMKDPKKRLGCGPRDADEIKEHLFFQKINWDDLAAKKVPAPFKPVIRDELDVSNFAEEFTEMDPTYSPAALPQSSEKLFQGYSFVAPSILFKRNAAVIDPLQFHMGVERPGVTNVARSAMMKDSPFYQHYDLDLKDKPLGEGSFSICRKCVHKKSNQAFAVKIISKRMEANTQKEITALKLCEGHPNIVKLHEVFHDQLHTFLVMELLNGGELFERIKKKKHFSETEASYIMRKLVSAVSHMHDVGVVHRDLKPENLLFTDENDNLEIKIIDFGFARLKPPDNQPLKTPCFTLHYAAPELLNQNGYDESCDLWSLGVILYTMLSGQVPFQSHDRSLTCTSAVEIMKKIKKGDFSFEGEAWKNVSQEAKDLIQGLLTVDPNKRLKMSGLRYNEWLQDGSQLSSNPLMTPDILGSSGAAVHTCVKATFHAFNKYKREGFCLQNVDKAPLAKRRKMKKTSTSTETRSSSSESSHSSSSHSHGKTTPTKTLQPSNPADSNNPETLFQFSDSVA
Chain of Cyclin-dependent kinase 5 (Homo sapiens) (Q00535 whole entry, looked up): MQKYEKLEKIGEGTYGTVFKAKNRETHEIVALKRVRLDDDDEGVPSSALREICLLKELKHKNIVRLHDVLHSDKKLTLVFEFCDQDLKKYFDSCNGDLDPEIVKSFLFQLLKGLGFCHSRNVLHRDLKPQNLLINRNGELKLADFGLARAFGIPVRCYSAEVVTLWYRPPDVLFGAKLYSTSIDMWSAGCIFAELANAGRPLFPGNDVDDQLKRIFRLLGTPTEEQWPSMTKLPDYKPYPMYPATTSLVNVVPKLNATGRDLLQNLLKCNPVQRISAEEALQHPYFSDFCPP
Chain of Tyrosine-protein kinase Lck (Homo sapiens) (P06239 2-509 limits assumed): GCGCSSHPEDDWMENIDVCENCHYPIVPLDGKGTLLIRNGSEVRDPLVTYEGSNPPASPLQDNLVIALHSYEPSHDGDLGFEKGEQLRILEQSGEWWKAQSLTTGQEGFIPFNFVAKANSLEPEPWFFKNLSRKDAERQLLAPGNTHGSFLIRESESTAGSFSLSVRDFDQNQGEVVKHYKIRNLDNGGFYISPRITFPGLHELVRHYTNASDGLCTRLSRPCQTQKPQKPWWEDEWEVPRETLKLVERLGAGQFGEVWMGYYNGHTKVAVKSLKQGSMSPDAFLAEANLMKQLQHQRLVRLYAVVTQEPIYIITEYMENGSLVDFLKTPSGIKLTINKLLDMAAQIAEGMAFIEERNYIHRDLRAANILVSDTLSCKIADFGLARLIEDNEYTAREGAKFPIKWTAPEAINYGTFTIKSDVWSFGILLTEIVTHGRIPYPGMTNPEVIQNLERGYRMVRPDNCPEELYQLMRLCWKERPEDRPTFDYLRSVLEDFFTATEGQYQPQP
Chain of Glycogen synthase kinase-3 (Homo sapiens) (P49840 whole entry, looked up): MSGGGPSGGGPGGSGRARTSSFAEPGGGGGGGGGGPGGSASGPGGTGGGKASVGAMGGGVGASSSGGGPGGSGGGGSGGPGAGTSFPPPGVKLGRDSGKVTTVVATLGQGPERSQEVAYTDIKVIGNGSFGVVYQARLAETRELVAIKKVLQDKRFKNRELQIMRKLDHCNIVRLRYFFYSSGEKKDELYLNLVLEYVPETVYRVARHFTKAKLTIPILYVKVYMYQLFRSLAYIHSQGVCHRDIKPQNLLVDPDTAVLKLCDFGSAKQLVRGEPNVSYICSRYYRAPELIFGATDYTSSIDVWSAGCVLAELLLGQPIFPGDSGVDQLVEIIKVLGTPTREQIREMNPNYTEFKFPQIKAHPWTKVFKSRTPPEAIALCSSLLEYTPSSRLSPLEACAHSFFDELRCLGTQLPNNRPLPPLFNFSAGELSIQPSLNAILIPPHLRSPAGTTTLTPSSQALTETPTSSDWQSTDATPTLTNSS
Chain of Glycogen synthase kinase-3 (Homo sapiens) (P49841 whole entry, looked up): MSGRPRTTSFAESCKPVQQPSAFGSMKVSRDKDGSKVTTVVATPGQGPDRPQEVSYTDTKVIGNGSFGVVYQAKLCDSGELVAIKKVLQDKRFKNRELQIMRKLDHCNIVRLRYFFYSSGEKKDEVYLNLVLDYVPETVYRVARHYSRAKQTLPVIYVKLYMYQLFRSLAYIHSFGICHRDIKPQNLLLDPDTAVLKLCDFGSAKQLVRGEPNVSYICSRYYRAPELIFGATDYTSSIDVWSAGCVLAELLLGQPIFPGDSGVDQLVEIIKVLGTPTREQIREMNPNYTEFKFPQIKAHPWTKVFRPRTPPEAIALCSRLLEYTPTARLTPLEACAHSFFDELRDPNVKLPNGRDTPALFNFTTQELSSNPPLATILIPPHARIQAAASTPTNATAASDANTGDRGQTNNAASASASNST

SMILES	Activity [1] [%]	also measured
CCCCc1ccc2ncc(C(=O)O)c(O)c2c1	87	
CC(C)Oc1cccc2c(O)c(C(=O)O)cnc12	93	
O=C(O)c1cnc2c(C(=O)O)cccc2c1O	73	
O=C(O)c1ccc2c(O)c(C(=O)O)cnc2c1	74	
O=C(O)c1cnc2c(ccc3ccccc32)c1O	4.5	Activity [2]: 89%; Activity [3]: 85%; IC50 (Casein kinase II [4]): 1000 nM; Activity [5]: > 50%; Activity [6]: > 50%; Activity [7]: 81%; Activity [8]: 78%; Activity [9]: 80%; Ki (Casein kinase II [10]): 280 nM; Activity [11]: 25%
O=C(O)c1cnc2cc(Cl)cc(Cl)c2c1O	70	
Cc1cccc2c(O)c(C(=O)O)cnc12	74	
O=C(O)c1cnc2c(Cl)c(Cl)ccc2c1O	12.5	
O=C(O)c1cnc2c(Cl)cccc2c1O	37	
CCCOc1ccc2ncc(C(=O)O)c(O)c2c1	80	
CC(C)c1cccc2c(O)c(C(=O)O)cnc12	95	
CCOc1ccc2ncc(C(=O)O)c(O)c2c1	107	
O=C(O)c1cnc2cc3c(cc2c1O)OCCO3	81	
O=C(O)c1cnc2ccc(Br)cc2c1O	76	
O=C(O)c1cnc2ccc(I)cc2c1O	85	
Cc1ccc(C)c2c(O)c(C(=O)O)cnc12	32	
O=C(O)c1cnc2c(Br)cccc2c1O	42	
O=C(O)c1cnc2ccc(Oc3ccccc3)cc2c1O	89	
COc1cccc2c(O)c(C(=O)O)cnc12	92	
CCOc1cccc2c(O)c(C(=O)O)cnc12	103	
O=C(O)c1c[nH]c2c(Cl)c(Cl)ccc2c1=O		IC50 (Casein kinase II [4]): 800 nM
O=C(O)c1cnc2ccccc2c1O	103	

Second part, led by results:

Activity [1] [%]	SMILES	also measured
70	O=C(O)c1cnc2c(F)cccc2c1O	
88	CC1COc2c(F)c(F)cc3c(=O)c(C(=O)O)cn1c23 (stereo not given)	
100	Cc1ccc2c(c1)c(=O)c(C(=O)O)cn2C	
106	Cn1cc(C(=O)O)c(=O)c2ccccc21	
78	O=C(O)c1cnc2cc(C(F)(F)F)ccc2c1O	
64	O=C(O)c1cnc2c(Cl)cc(Cl)cc2c1O	
15	Cc1c(Cl)ccc2c(O)c(C(=O)O)cnc12	IC50 (Casein kinase II [4]): 2000 nM
86	CCc1cccc2c(O)c(C(=O)O)cnc12	
75	CN(C)c1ccc2ncc(C(=O)O)c(O)c2c1	
102	Cc1cc(C)c2c(c1)c(=O)c(C(=O)O)cn2C	
75	O=C(O)c1cnc2ccc(Cl)cc2c1O	
56	Cc1ccc2c(O)c(C(=O)O)cnc2c1C	IC50 (Casein kinase II [4]): ≥ 33000 nM
2.6	O=C(O)c1cnc2c(Cl)cc(Cl)c(Cl)c2c1O	Activity [2]: 71%; Activity [3]: 35%; IC50 (Casein kinase II [4]): 300 nM; Activity [5]: > 50%; Activity [6]: > 50%; Activity [7]: 74%; Activity [8]: 85%; Activity [9]: 87%; Ki (Casein kinase II [10]): 60 nM; Activity [11]: 11%
99	COc1cc(OC)c2ncc(C(=O)O)c(O)c2c1	
72	O=C(O)c1cnc2ccc(F)cc2c1O	
100	Cc1ccc2ncc(C(=O)O)c(O)c2c1	
91	O=C(O)c1ccc2ncc(C(=O)O)c(O)c2c1	
101	COc1ccc2ncc(C(=O)O)c(O)c2c1	
100	CC1COc2c(N3CCN(C)CC3)c(F)cc3c(=O)c(C(=O)O)cn1c23 (stereo not given)	
100	CC(=O)c1ccc2ncc(C(=O)O)c(O)c2c1	
63	Cc1cc(C)c2ncc(C(=O)O)c(O)c2c1	

From ChEMBL document CHEMBL1137306, “Evaluation of 3-carboxy-4(1H)-quinolones as inhibitors of human protein kinase CK2” (J Med Chem, 2006)
